Source: PubChem
CSN inh: CSN deneddylation inhibition; inhibition, % at 12.5 µM; 0.38% of 360,000 active; Purified CSN, SCF-Nedd8-OG deneddylation, fluorescence polarization; Q92905;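 active = pattern-corrected inhibition above about 35%, with an unprinted fluorescence ratio check between 0.5 and 1.5, limit read from the data, passing the limit was not always enough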;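 note: 0% = enzyme with substrate and 100% = substrate without enzyme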
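Material: human Csn5 produced in HEK293T cells; Input: enzyme 0.24 nM; Reagent: SCFSkp2-Nedd8OG substrate at 10 nM final; Dosing: 12.5 µM compound; Incubation: 90 min reaction at room temperature; Detection: fluorescence polarization of the substrate; Evaluation: % inhibition of substrate cleavage by Csn5; Control set: substrate-only high control, full reaction low control.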
Neddylation inh: cullin neddylation inhibition; TR-FRET cullin neddylation, biochemical; inhibition, % at 25 µM; 0.58% of 360,000 active; in the data active = inhibition above about 36%
Rpn11 block: Rpn11 (human) deubiquitinase inhibition | O00487 | human 26S proteasome, Ub4-pepOG fluorescence polarization; 20S core pre-blocked with epoxomicin | inhibition, % at 20 µM | 0.59% of 360,000 active | AID 588493;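 active = inhibition at 20 µM, scaled to each plate's controls, above about 33%, limit read from the data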
HNF4A DNA FP: change in binding of human HNF4 alpha to DNA; HNF4a-FITC DNA binding, fluorescence polarization, 1 h; activity change, % at 10 µM; 0.3% of 360,000 active; in the data active = activity change above about 30%, passing the limit was not always enough
Rin1 Abl inh: blocks binding of human Rin1 to Abl | inhibition, % at 7.35 µM | P00519+Q13671 | 0.4% of 360,000 active | TR-FRET Rin1/Abl binding, biochemical; in the data active = inhibition above about 5%, passing the limit was not always enough
TPT1 inh: C. albicans TPT1 enzyme inhibition | recombinant caTPT1, FP RNA substrate dephosphorylation | inhibition, % at 5 µM | 0.81% of 300,000 active;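 active = inhibition above the mean of all tested compounds plus 3 SD, set per screening campaign, cut at about 24% in these data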;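 note: plate controls were DMSO alone for no effect and ferristatin control at 100 nM for full effect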
TPT1 inh confirm: TPT1 (C. albicans) inhibition, confirmation. recombinant caTPT1, fluorescence polarization, RNase T1 coupled. shares compounds with TPT1 inh. inhibition, % at 5 µM. 74% of 2,400 active;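 active = inhibition above the primary screen limit, the mean inhibition of all tested compounds plus 3 SD, cut at about 25% in these data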
RNase T1 counter: RNase T1 inhibition in TPT1 counter-screen; RNase T1 cleavage, fluorescence polarization, 1536-well; inhibition, % at 5 µM; shares compounds with TPT1 inh; 83% of 2,400 active; AID 2153;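 active = inhibition above the solvent-only control well mean plus 3 SD, limit set per screening run, cut at about 23% in these data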;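 note: plate controls were DMSO wells with enzyme for no effect and wells without RNase T1 for full effect; inhibitors block cleavage so intact labeled substrate keeps polarization high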
Rpn11 inh conf: Rpn11 inhibition confirmation, single concentration; 29% of 1,900 active; purified human 26S proteasome, Ub4-pepOG fluorescence polarization; proteasome pretreated with epoxomicin; shares compounds with Rpn11 block; inhibition, % at 20 µM
MMP-2 inh: MMP-2 (human) inhibition counter-screen; recombinant MMP-2, FRET peptide cleavage fluorescence; AID 602330; inhibition, % at 20 µM; 4% of 1,900 active; shares compounds with Rpn11 block;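 note: human MMP-2 activated beforehand with APMA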
Target sequence (P08253 whole entry, looked up): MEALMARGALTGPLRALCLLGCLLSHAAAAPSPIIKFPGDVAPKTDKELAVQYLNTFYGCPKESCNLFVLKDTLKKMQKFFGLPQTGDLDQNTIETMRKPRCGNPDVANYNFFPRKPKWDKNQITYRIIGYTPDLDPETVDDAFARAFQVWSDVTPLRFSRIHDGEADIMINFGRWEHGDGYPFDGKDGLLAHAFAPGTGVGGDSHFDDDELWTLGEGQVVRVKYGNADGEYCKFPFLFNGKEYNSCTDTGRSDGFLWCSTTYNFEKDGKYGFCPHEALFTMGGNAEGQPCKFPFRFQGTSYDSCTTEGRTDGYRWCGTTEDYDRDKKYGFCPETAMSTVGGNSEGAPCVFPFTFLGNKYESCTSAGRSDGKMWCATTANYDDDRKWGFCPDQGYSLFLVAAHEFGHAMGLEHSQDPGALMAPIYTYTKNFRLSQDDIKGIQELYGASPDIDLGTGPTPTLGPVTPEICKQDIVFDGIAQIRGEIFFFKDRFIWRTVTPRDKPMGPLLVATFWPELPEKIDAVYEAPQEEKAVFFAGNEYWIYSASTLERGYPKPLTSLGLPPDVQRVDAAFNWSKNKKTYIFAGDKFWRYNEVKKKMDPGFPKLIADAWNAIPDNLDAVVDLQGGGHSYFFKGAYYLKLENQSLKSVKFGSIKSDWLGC
Thrombin inh: thrombin (bovine) inhibition counter-screen | bovine thrombin cleavage of Ub4-pepOG, fluorescence polarization | shares compounds with Rpn11 block | inhibition, % at 20 µM | AID 602333 | 13% of 1,900 active;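 active = mean inhibition at least 40% at 20 µM, or signal 3 deviations below plate average, so some actives read negative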;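 note: plate controls were thrombin with DMSO for no effect and buffer wells lacking thrombin for full effect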
* = called active by the depositor; nt = no result shown; ! = a repeat was not active. An excerpt weighted towards active compounds, which were near 2.4% of everything screened. Cut-off read from the data, not from the text of the source, unless noted: active = inhibition above about 40%; inactive = the rest.

SMILES	CSN inh	Neddylation inh	Rpn11 block	HNF4A DNA FP	Rin1 Abl inh	TPT1 inh	TPT1 inh confirm	RNase T1 counter	Rpn11 inh conf	MMP-2 inh	Thrombin inh
COc1ccc(/C=N/Nc2ccc([N+](=O)[O-])cc2)cc1Cn1cc([N+](=O)[O-])cn1	3.8	-21.1	53.8*	12.8	-2.1	107.8*	82.6*	91.5*	-2.9	-22.8	-3.8
O=C(C[C@H]1C[C@H](C(=O)N2CCOCC2)[C@@]2(CCC3CCCC3)c3[nH]c4cc(-c5ccco5)ccc4c3CCN2C1=O)NCc1cccc(C(F)(F)F)c1	8.7	nt	36.2	3.3	-4.8	nt	nt	nt	nt	nt	nt
CCOc1cccc(OCCOCCNC(C)(C)C)c1	0.9	7.6	0.5	3.8	2.3	37.8*	7.6	9.7	nt	nt	nt
CCC(C)n1c(-c2ccco2)nc2nc3ccccc3nc21 (configuration not stated)	nt	nt	nt	nt	nt	26.7*	14.9	19.4	nt	nt	nt
CCC(C)(C)n1nnnc1C(c1cc(OC)ccc1OC)N1CCN(Cc2ccccc2)CC1 (configuration not stated)	1.0	-1.9	4.6	-3.0	-1.2	-4.6	nt	nt	nt	nt	nt
Cc1ccc(C(=O)Nc2cccc(-c3cnc4ccccc4n3)c2)cc1	-2.1	-6.1	-3.7	-5.1	-4.3	-1.4	nt	nt	nt	nt	nt
Cc1cc(N2CCC(C)CC2)c(F)cc1[N+](=O)[O-]	1.6	-6.6	6.4	3.7	4.5	0.7	nt	nt	nt	nt	nt
O=C(Nc1ccccc1-c1nnc(SCc2ccccc2)o1)c1ccccc1	-1.6	18.4	3.7	-3.9	-67.4	-2.8	nt	nt	nt	nt	nt
CC1(c2nnnn2Cc2ccccc2)CCC(=O)N1Cc1ccc(F)cc1 (configuration not stated)	-3.0	-1.2	nt	1.2	nt	nt	nt	nt	nt	nt	nt
CCOc1ccc(-c2noc(-c3csc([C@@H]4C[C@H](O)[C@@H](CO)O4)n3)n2)cc1	-2.0	5.9	0.1	0.1	-0.3	nt	nt	nt	nt	nt	nt
O=C(O)COc1ccc(Cl)cc1C1CCCCC1	0.8	2.6	4.0	0.8	1.6	nt	nt	nt	nt	nt	nt
CCCCc1nn2c(N)c(/C=C3\C=Nc4ccccc43)c(=O)nc2s1	1.6	30.1	21.3	5.6	-0.4	5.3	nt	nt	nt	nt	nt
CN(C)c1ccc(/C=C/c2nc3ccccc3s2)cc1	17.8	15.8	49.1*	36.3*	-3.6	110.9*	113.3*	114.1*	32.1	-5.5	24.2
CCCCN1C(=O)C(=O)NC[C@@H]1CC1CCCCC1	-4.3	-1.4	nt	7.1	nt	nt	nt	nt	nt	nt	nt
N#C/C(=C\c1ccc(-c2ccccc2)cc1)c1nc(-c2ccco2)cs1	14.4	7.0	55.7*	22.4	-5.3	60.5*	20.6	28.1*	-1.6	-13.6	-4.7
COc1ccc(OC)c(/C=C2\Oc3cc(OCC(=O)N4CCC[C@H]4C(=O)O)ccc3C2=O)c1	6.7	5.5	5.4	1.4	-4.2	16.0	nt	nt	nt	nt	nt
Cc1ccc(CSCC(=O)N2CCOCC2)cc1	-1.0	-5.9	3.1	1.8	2.8	-0.4	nt	nt	nt	nt	nt
Cc1[nH]c2ccccc2c1/C=C/C(=O)c1ccncc1	8.5	-26.4	47.0*	12.9	-1.9	76.4*	76.8*	86.5*	42.1*	-61.1	37.0
Nc1cc(=O)[nH]c(SCC(=O)c2ccc(O)cc2O)n1	-0.7	-0.9	-9.2	-3.6	0.2	-1.7	nt	nt	nt	nt	nt
Cc1cc(OCC(=O)Nc2cnn(CCCC(=O)O)c2)ccc1Cl	-0.8	7.3	-2.7	5.5	3.4	-4.5	nt	nt	nt	nt	nt
Cc1ccc(CN2CCNC(=O)C2CC(=O)NCC(F)(F)F)o1 (configuration not stated)	-9.3	0.9	10.9	-4.4	3.2	-6.0	nt	nt	nt	nt	nt
O=C1/C(=C/c2ccc(O)c(O)c2)Oc2cc(O)ccc21	29.6	-8.1	86.3*	19.5	3.1	43.9*	57.7*	66.7*	49.0*	3.5	29.9
Cc1ccc(C(=O)N/N=C/c2c(O)ccc3ccccc23)cn1	23.2	6.2	122.5*	44.7*	-0.5	83.5*	92.7*	95.7*	23.3	-43.2	3.4
CC(C)C[C@@H](CN1CCCC1CN1C(=S)NC[C@@H]1Cc1ccccc1)N1C[C@H](Cc2ccccc2)N(CCc2ccccc2)C1=S (some centres not stated)	-4.4	-28.9	nt	3.1	nt	nt	nt	nt	nt	nt	nt
Cc1cccc(NC(=O)C2CCN(c3nccc(C)n3)CC2)c1	3.8	21.1	6.2	-4.5	-1.0	2.6	nt	nt	nt	nt	nt
SMILES	CSN inh	Neddylation inh	Rpn11 block	HNF4A DNA FP	Rin1 Abl inh	TPT1 inh	TPT1 inh confirm	RNase T1 counter	Rpn11 inh conf	MMP-2 inh	Thrombin inh
Oc1ccccc1N1CCN(C(c2ccccc2)c2ccccc2)CC1	1.0	13.4	6.8	3.0	-0.3	-1.7	nt	nt	nt	nt	nt
C#CCOCCOCCOCCNc1nc(N2CCN(C(=O)CCCCCCCCCCNC(=O)[C@H](CO)n3cc(CCCCCN)nn3)CC2)nc(N2CCN(C(=O)CCCCCCCCCCNC(=O)[C@H](CCCN=C(N)N)n3cc(C[C@@H](C)CC)nn3)CC2)n1	nt	nt	nt	nt	nt	3.0	nt	nt	nt	nt	nt
COc1ccc(CCn2c(=N)c(C(=O)NC3CCCC3)cc3c(=O)n4ccccc4nc32)cc1OC	12.7	-23.5	42.1*	24.3	-4.2	27.7*	45.4*	57.1*	33.9	-26.9	24.4
COc1cccc(C2=CC(c3ccc(N(C)C)cc3)n3ncnc3N2)c1 (configuration not stated)	nt	nt	nt	nt	nt	38.2*	33.8*	42.9*	nt	nt	nt
COc1cc(/C=C2\NC(=S)N(C)C2=O)ccc1O	33.5	-47.0	73.1*	19.7	-3.3	27.2*	30.2*	35.3*	54.4*	49.1*	42.5*
Cc1cc(/C=C2\SC(=S)NC2=O)cc(C)c1O	33.4	-49.7	124.4*	34.5*	-0.1	35.5*	10.2	16.8	26.0	7.9	18.8
Cc1ccc(S(=O)(=O)Nc2ccccc2NS(=O)(=O)c2ccc(C)cc2)cc1	4.8	2.6	1.6	2.3	-0.9	nt	nt	nt	nt	nt	nt
CN(C(=S)NCCN1CCOCC1)C(c1ccccc1)c1ccccc1	-5.0	-0.2	-5.0	-0.5	0.7	-0.7	nt	nt	nt	nt	nt
Cc1ccc(CO/N=C\Cc2snc(Sc3ncc(C(F)(F)F)cc3Cl)c2C#N)cc1	19.9	-11.8	44.7*	19.9	-1.5	35.2*	27.0*	34.1*	60.1*	9.7	49.1*
N#Cc1c(SCC(=O)Nc2nccs2)sc2c(O)cc(=O)[nH]c12	11.8	-20.9	60.5*	-22.1	1.3	79.0*	9.9	15.1	20.6	26.2	7.0
COc1ccc2ccccc2c1CNC(=O)CC1C(=O)NCCN1CC(C)(C)C (configuration not stated)	3.9	0.8	35.3	7.8	-5.9	16.6	nt	nt	nt	nt	nt
